Series [1] deals with DNA topoisomerase 2-alpha (Homo sapiens, UniProt P11388). In words: Inhibition of human topoisomerase 2alpha assessed as reduction in relaxation of supercoiled DNA fluorescence-based microplate reader assay. In a few lines:
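Human topoisomerase IIα, 1.5 U with 0.75 µg supercoiled pNO1 plasmid, 1 mM ATP, pH 7.5 Tris/MgCl2/NaCl/DTT buffer, 37 °C 30 min. Stopped with TF buffer pH 5.0, then triplex capture on immobilized biotinylated oligonucleotide 30 min at room temperature. Dye fluorescence read (ex 485/em 537 nm). IC50 from seven concentrations, mean of three runs; etoposide control.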

The nature of series [2]: Ratio of genotoxicity in CHO-K1 cells in presence of rat liver S9 fraction by invitro micronucleus test to MIC for methicillin-resistant wild type Staphylococcus aureus ATCC 43300. Format: toxicity, cell-based. Conditions: CHO-K1 cells with rat liver S9 fraction.
The subject of series [3] is Escherichia coli. In words: Antibacterial activity against Escherichia coli 20204 assessed as inhibition of bacterial growth by CLSI protocol based broth microdilution assay. Format: functional.
The test system of series [4] is Escherichia coli. In words: Antibacterial activity against Escherichia coli MG1655 in presence of efflux pump inhibitor PAbetaN assessed as inhibition of bacterial growth by CLSI protocol based broth microdilution assay. Type of series: functional.
Series [5] has as its system Staphylococcus aureus. In words: Antibacterial activity against vancomycin-resistant Staphylococcus aureus ATCC 700699 harboring GyrB […] mutant assessed as inhibition of bacterial growth by CLSI protocol based broth microdilution assay. Format: functional. The method in brief: (§1)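 Minimum inhibitory concentration by standard serial broth microdilution following CLSI guidelines. Medium was MHBII broth (22 g/L powder: beef extract, casein acid hydrolysate, starch), with MHBII agar (14 g agar per L broth). Where noted, assayed without and with efflux pump substrate phenylalanine-arginine β-naphthylamide (PAβN).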

Series [6] can be described thus: Inhibition of Escherichia coli topoisomerase assessed as reduction in relaxation of supercoiled pNO1 DNA measured after 30 mins by fluorescence assay. In a few lines: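 Enzyme run per an earlier-reported procedure; IC50 fitted from seven inhibitor concentrations, mean of three independent measurements.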
The test system of series [7] is HepG2. Put plainly: Cytotoxicity against human HepG2 cells upto 100 uM by lactate dehydrogenase assay. Format: cell-based. The method in brief:
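HepG2 or MCF-7 cells grown in EMEM with 2 mM L-glutamine, penicillin/streptomycin, 10% FBS at 37 °C, 5% CO2; LDH release kit per manufacturer, test concentrations up to 100 µM.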

Series [8] concerns human topoisomerase 2alpha. In words: Selectivity ratio of IC50 for inhibition of human topoisomerase 2alpha to IC50 for inhibition of Staphylococcus aureus DNA gyrase. Format: toxicity. Particulars: read-out: Ratio IC50.
Series [9] relates to Escherichia coli. Put plainly: Antibacterial activity against Escherichia coli MG1655 harboring GyrB R136C mutant assessed as inhibition of bacterial growth in presence of efflux pump inhibitor PAbetaN by CLSI protocol based broth microdilution assay. Format: functional. The method in brief: as §1
(In general: Broth dilution looks for growth in wells or tubes with falling amounts of substance.)

For series [10], the system named is Pseudomonas aeruginosa. In words: Antibacterial activity against Pseudomonas aeruginosa ATCC 27853 assessed as inhibition of bacterial growth by CLSI protocol based broth microdilution assay. Format: functional.
The nature of series [11]: Drug metabolism in rat liver S9 fraction assessed as hydroxylated methyl-pyrrole moiety metabolite. Format: ADME, subcellular.
Series [12] deals with Escherichia coli. Put plainly: Antibacterial activity against wild type Escherichia coli MG1655 assessed as inhibition of bacterial growth by CLSI protocol based broth microdilution assay. Format: functional. In a few lines: as §1
Series [13] has as its system Staphylococcus aureus. In words: Ratio of MIC for vancomycin-resistant Staphylococcus aureus ATCC 700699 harboring GyrB R144I mutant to MIC for vancomycin-resistant wild type Staphylococcus aureus ATCC 700699. Format: functional.
The subject of series [14] is Staphylococcus aureus. In words: Antibacterial activity against Staphylococcus aureus ATCC 29213 assessed as inhibition of bacterial growth by CLSI protocol based broth microdilution assay. Type of series: functional.

Values after ≈ are worked out from the molar mass of the structure shown.

Sequence of DNA topoisomerase 2-alpha (P11388 whole entry): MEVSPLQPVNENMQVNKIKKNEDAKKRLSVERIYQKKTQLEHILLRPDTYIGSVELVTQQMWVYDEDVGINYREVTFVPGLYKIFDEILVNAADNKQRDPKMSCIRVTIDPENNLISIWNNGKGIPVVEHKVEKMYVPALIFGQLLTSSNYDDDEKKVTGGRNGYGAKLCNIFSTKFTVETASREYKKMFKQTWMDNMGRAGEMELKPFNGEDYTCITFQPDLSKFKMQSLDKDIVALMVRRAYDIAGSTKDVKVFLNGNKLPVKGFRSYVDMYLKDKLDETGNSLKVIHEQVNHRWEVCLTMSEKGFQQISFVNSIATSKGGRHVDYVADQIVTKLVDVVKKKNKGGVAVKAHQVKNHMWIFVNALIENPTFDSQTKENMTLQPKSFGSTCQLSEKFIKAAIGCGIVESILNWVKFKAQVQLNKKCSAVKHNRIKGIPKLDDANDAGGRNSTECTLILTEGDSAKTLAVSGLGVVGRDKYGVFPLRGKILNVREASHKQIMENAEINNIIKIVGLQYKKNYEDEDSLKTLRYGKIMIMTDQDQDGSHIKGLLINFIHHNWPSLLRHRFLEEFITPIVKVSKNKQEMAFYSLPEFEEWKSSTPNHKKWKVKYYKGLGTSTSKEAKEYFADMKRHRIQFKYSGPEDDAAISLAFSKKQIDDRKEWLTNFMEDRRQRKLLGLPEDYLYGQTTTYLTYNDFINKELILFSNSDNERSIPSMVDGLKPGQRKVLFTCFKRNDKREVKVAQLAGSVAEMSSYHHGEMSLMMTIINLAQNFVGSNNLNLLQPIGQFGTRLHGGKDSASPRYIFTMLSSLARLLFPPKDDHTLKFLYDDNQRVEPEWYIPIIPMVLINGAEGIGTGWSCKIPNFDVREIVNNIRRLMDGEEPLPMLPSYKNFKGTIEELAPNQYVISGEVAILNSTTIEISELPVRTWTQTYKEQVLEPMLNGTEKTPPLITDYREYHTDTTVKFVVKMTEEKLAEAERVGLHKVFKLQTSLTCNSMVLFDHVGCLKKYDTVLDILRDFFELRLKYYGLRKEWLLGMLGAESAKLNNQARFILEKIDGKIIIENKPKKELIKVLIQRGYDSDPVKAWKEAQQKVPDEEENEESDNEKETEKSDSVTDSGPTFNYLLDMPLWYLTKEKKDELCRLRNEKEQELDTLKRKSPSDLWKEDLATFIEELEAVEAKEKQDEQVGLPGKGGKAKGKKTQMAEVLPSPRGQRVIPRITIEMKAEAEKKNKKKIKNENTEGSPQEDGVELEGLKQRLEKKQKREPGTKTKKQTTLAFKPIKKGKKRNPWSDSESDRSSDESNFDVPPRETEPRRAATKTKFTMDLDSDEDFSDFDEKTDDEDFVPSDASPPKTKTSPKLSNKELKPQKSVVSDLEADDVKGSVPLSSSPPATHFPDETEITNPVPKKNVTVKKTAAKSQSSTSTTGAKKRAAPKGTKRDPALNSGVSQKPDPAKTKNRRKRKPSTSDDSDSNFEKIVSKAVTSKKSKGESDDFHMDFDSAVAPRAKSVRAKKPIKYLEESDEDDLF

For `Cc1[nH]c(C(=O)Nc2nc3c(OCc4ccsc4)cc(C(=O)O)cc3s2)c(Cl)c1Cl`, in series [1], the INH was 45 µM. Also, the figures for the selectivity ratio in series [2] and in series [8] were 478 and 450, respectively. Further, the MIC is 1 µg/mL (≈ 2.07 µM) in [3]; 0.125 µg/mL in series [4]; 0.0625 µg/mL (≈ 0.13 µM) in series [5]; 2 µg/mL in series [9]; 2 µg/mL (≈ 4.15 µM) in series [10]; over 64 µg/mL in series [12]. In [14], the MIC is 0.25 µg/mL (≈ 0.518 µM). The IC50 in [6] worked out at 340 nM. In series [7], the Activity result is reported as “Non-Toxic”. In addition, the Drug metabolism result in series [11] is “Metabolite_Detected”. Besides, in series [13], the Ratio was 2.

In general, MIC refers to the lowest concentration found to suppress growth. For orientation: IC50 means the concentration that inhibits the measured activity by half.

These data come from ChEMBL document CHEMBL4813947, “New dual ATP-competitive inhibitors of bacterial DNA gyrase and topoisomerase IV active against ESKAPE pathogens” (Eur J Med Chem, 2021).
